{"source": "paper PMC3579011", "about": "(Molecular cancer research : MCR, 2012)", "key": {"[1]": {"test_system": "DU145, UMUC3 and J82 cells", "test": "LDH release with autophagy inhibitor, DU145, UMUC3, J82", "assay_type": "cell-based, human", "conditions": "bafilomycin A1 40–400 nM added 1 hour prior to CLT1 (25 µg/ml) + FN, 24 hours", "in_short": "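DU145, UMUC3 and J82 cells at about 50% confluence received 40 to 400 nmol/L bafilomycin A1 plus test peptide with fibronectin for 24 h. Cell death was measured as LDH release using a cytotoxicity detection kit. Values were normalized to background death of control cells treated without peptide in the same medium.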"}, "DU145 cells [2]": {"test_system": "DU145 cells", "test": "Uptake of fluorescein-CLT1 by fluorescence microscopy, DU145", "assay_type": "cell-based, human", "conditions": "nocodazole 10 µM, 24 hours, versus DMSO", "in_short": "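DU145 cells were grown on vitronectin-coated coverslips and exposed 24 h to fluorescein-conjugated peptide alone or with nocodazole, with DMSO as vehicle. Cells were fixed in 4% paraformaldehyde and stained with DAPI. Uptake was scored by fluorescence microscopy at ×40 as the percentage of peptide-positive cells per optical field.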"}, "DU145 cells [3]": {"test_system": "DU145 cells", "test": "LDH release cytotoxicity assay, DU145", "assay_type": "cell-based"}, "[4]": {"test_system": "LC3 in UMUC3 and J82 cells", "test": "LC3 conversion", "assay_type": "cell-based, human", "conditions": "CLT1 25 µg/ml, 2% serum + FN, 24 hours", "in_short": "(§1)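 Cells were lysed by subcellular protein fractionation to obtain the cytoplasmic fraction, or in 2× SDS sample buffer. Proteins were run on SDS-PAGE and transferred to PVDF, with 0.05% Ponceau S staining to check equal loading. Blots were blocked in 5% BSA and probed overnight at 4°C with anti-cathepsin D or anti-LC3B, then detected with peroxidase-conjugated anti-rabbit or anti-mouse IgG and enhanced chemiluminescence.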"}, "[5]": {"test_system": "cathepsin D (lysosome leakage) in DU145, UMUC3 and J82 tumor cells", "test": "Cathepsin D in cytosolic fraction", "assay_type": "cell-based, human", "conditions": "CLT1 75 µg/ml, 24 hours", "in_short": "as §1"}, "[6]": {"test_system": "786-0 kidney cancer cells", "test": "CLT1-induced cell death, 786-0", "assay_type": "cell-based, human"}, "angiogenic endothelium": {"test_system": "angiogenic endothelium", "conditions": "cited from earlier work"}, "[7]": {"test_system": "bladder tumor cells (J82, T24, UMUC3, TCCSUP)", "test": "LDH release cytotoxicity assay, bladder tumor cells", "assay_type": "cell-based", "conditions": "CLT1 75 µg/ml, 24 hours; even in the presence of urine"}, "[8]": {"test_system": "primary human bladder epithelial cells (HBEC)", "test": "LDH release cytotoxicity assay, primary bladder epithelial cells", "assay_type": "cell-based", "conditions": "CLT1 75 µg/ml, 24 hours", "in_short": "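Primary human bladder epithelial cells were kept in serum-free Prostalife basal medium with supplements at 37°C and 5% CO2, and treated at about 50% confluence. Peptide diluted in water was added for 24 h in 2% serum alone, or with fibronectin or fibrinogen. Cell death was read as LDH release, expressed as a percentage of maximal release from camptothecin plus 100 nmol/L staurosporine.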"}, "[9]": {"test_system": "bladder and prostate tumor cells", "test": "Internalization of fluorescein-CLT1 with fibronectin or fibrinogen", "assay_type": "cell-based, human", "conditions": "FN or FG each 30 µg/ml", "in_short": "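Cells were grown on vitronectin-coated coverslips and incubated 24 h with fluorescein-conjugated peptide in 2% serum with fibronectin or fibrinogen. They were then fixed in 4% paraformaldehyde and mounted in DAPI-containing medium. Internalization was scored by fluorescence microscopy at ×40 as the percentage of peptide-positive cells per optical field.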"}, "[10]": {"test_system": "human bladder (J82, T24, UMUC3, TCCSUP), prostate (DU145), kidney (RCC4), breast (MDA-MB-231) and lung (A549) tumor cell lines", "test": "LDH release cytotoxicity assay, panel of tumor cell lines", "assay_type": "cell-based", "conditions": "without CLT1"}}, "note": "Positions of bridges follow the written chain, without caps; N, C: chain ends. No end group written: not given here.", "data": [{"compound": "CO/C1=C\\C(C)=C\\[C@@H](C)[C@@H](O)[C@@H](C)C/C(C)=C/C=C/[C@H](OC)[C@@H]([C@@H](C)[C@@H](O)[C@H](C)[C@@]2(O)C[C@@H](O)[C@H](C)[C@@H](C(C)C)O2)OC1=O", "note": "[bafilomycin A1, Bafilomycin A1]", "values": [{"measurement": "effect on CLT1 cytotoxicity (LDH release)", "setting": "[1]", "value": "significantly reduced"}]}, {"compound": "COC(=O)Nc1nc2ccc(C(=O)c3cccs3)cc2[nH]1", "note": "[nocodazole, reference compound]", "values": [{"measurement": "effect on CLT1 uptake", "setting": "DU145 cells [2]", "value": "inhibited"}, {"measurement": "effect on CLT1 cytotoxicity (LDH release)", "setting": "DU145 cells [3]; nocodazole 10 µM, CLT1 75 µg/ml, 24 hours, versus DMSO", "value": "significantly reduced"}]}, {"compound": "CGLIIQKNEC (disulfide 1-10 (inferred)) [CLT1]", "values": [{"measurement": "LC3 conversion (autophagy marker)", "setting": "[4]", "value": "causes LC3 conversion"}, {"measurement": "cathepsin D in cytoplasmic fraction (indicator for lysosome leakage)", "setting": "[5]", "value": "increased concentrations"}, {"measurement": "sensitivity to CLT1-induced cell death", "setting": "[6]", "value": "largely resistant"}, {"measurement": "anti-angiogenic activity in vivo", "setting": "angiogenic endothelium", "value": "strong anti-angiogenic activity"}, {"measurement": "cell death of bladder cancer cells", "setting": "[7]", "value": "extensive cell death"}, {"measurement": "cytotoxic activity in primary bladder epithelial cells", "setting": "[8]", "value": "largely inactive"}, {"measurement": "CLT1 concentration at which cytotoxicity reached a plateau", "setting": "DU145 cells [3]; CLT1 7.5–150 µg/ml, 2% serum + 30 µg/ml fibronectin, 24 hours, LDH release", "value": 75, "unit": "µg/mL"}, {"measurement": "cell death in the absence of plasma fibronectin", "setting": "DU145 cells [3]; prostate tumor cells, FN-depleted serum", "value": "minimal cell death"}]}, {"compound": "fibrinogen", "values": [{"measurement": "effect on CLT1 uptake / internalization", "setting": "[9]", "value": "largely prevents"}]}, {"compound": "fibronectin", "values": [{"measurement": "effect on CLT1 uptake / internalization", "setting": "[9]", "value": "supports"}, {"measurement": "effect of protein alone on tumor cell fate", "setting": "[10]", "value": "no effect"}, {"measurement": "fibronectin concentration at which CLT1 cytotoxicity occurred", "setting": "DU145 cells [3]; FN-depleted serum, CLT1 75 µg/ml, FN 3–100 µg/ml, within 24 hours, LDH release", "value": 10, "unit": "µg/mL"}]}]}
